# From PubChem BioAssay
# TAAR1 antag: human TAAR1 antagonism | Q96RJ0 | CHO RD-HGA16 TAAR1, Fluo-8 calcium fluorescence, antagonist | inhibition, % at 3 µM | actives 1.5% (n = 360,000) | AID 624466;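 active means inhibition above a per-plate cutoff, the mean inhibition of test compounds on that plate plus 3 SD, cut at about 49% in these data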;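 further: 0% = DMSO plus EC80 beta-PEA response and 100% = DMSO alone without agonist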
# Target sequence (Q96RJ0 whole entry, looked up): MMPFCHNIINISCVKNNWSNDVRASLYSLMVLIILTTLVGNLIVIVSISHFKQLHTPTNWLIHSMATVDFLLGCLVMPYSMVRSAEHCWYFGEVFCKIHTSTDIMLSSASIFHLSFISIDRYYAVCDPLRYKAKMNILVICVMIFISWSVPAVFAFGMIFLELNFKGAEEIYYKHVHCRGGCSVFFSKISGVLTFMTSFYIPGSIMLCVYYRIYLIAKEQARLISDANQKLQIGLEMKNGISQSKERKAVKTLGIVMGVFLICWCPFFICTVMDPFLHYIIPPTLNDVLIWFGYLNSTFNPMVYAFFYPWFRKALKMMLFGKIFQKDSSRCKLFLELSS
#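 Test system: RD-HGA16 CHO cells with stable hTAAR1 and Gα16 / Probe or stimulus: EC80 β-phenethylamine stimulus / Times: seeding 17-24 h prior, 75-min 37 °C, 30-min RT dye loading / Detection: Fluo-8 calcium-sensitive fluorescence / Read-out basis: % inhibition scaled between DMSO and EC80 PEA controls / Repeats: singlicate, one well per test compound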
# CHO parental Ca: signal in parental CHO cells, OX1R antagonist counter-screen | parental CHO-K1, ATP-induced calcium, Fluo-8 fluorescence | inhibition, % at 5.6 µM | actives 0.63% (n = 330,000) | AID 463079;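 active means inhibition above that plate's mean sample inhibition plus 3 SD, cut at about 26% in these data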;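 further: 0% = ATP-challenged DMSO wells and 100% = DMSO wells without ATP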
#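 Assay system: untransfected parental CHO cell line. Also added: ATP agonist challenge. Dosing: one dose, 5.6 µM nominal. Measured by: Fluo-8 fluorescence. Read-out: % inhibition. Benchmarks: ATP wells versus no-ATP DMSO wells. Repeats: no replicates.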
# OX1R antag-1: antagonists of human orexin 1 receptor; O43613; CHO/OX1R cells, Fluo-8 calcium fluorescence, orexin A; inhibition, % at 5 µM; actives 0.43% (n = 330,000); AID 434989;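 active means inhibition above its plate's threshold, mean inhibition of all tested compounds on the plate plus 3 SD, cut at about 37% in these data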;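 further: 0% = orexin A challenge wells and 100% = SB-334867-A antagonist wells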
# TAAR1 ag: human TAAR1 agonism. CHO RD-HGA16 TAAR1, Fluo-8 calcium fluorescence; vehicle wells 0%, saturating PEA agonist 100%. activation, % at 3 µM. actives 0.99% (n = 360,000). AID 624467;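 active means activation above the mean activation of all test compounds in the run plus 3 SD, cut at about 38% in these data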
#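 test system = CHO RD-HGA16 cells carrying human TAAR1 plus Gα16 | schedule = 17-24 h seeding, 75 min 37 °C dye, 30 min RT | compound dosing = 3 µM single concentration | control set = DMSO and PEA EC100 | replicates = n 1 | signal = Fluo-8 fluorescence, 5 s baseline then 140 s kinetic read | measure = percent activation vs PEA EC100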
# OX1R antag-2: antagonists of human orexin 1 receptor (OX1R); O43613; OX1R-expressing cells, FRET antagonist read-out; inhibition, % at 6.6 µM; actives 1.8% (n = 330,000); in the data active means inhibition mostly above about 38%, no sharp cut-off; inactive means mostly below about 40%;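 further: 0% = agonist challenge alone and 100% = reference antagonist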
# OX1R Fluo8 conf: OX1R (human) antagonism, confirmed; AID 492963; actives 38% (n = 1,100); shares compounds with OX1R antag-1; CHO/OX1R cells, orexin A calcium Fluo-8 fluorescence; inhibition, % at 5 µM; in the data active means inhibition above about 29%;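 further: 0% = agonist challenge alone and 100% = reference antagonist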
# CHO Ca counter: signal in parental CHO cells, OX1R antagonist counter-screen | shares compounds with OX1R antag-1 | parental CHO-K1, ATP-induced calcium, Fluo-8 fluorescence | inhibition, % at 5.6 µM | actives 9.3% (n = 1,100) | AID 492965;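 active means inhibition above a per-plate limit, the mean inhibition of that plate's test compounds plus 3 SD, cut at about 25% in these data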;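 further: 0% = ATP challenge with DMSO and 100% = DMSO without ATP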
# OX1R HTRF conf: confirmation of human orexin 1 receptor antagonists, HTRF format | shares compounds with OX1R antag-2 | OX1R-expressing cells, HTRF antagonist assay | inhibition, % at 6.6 µM | actives 49% (n = 1,800); in the data active means inhibition above about 55%;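 further: CHO cells expressing OX1R stimulated with orexin A at about EC80; 0% = agonist challenge alone and 100% = reference antagonist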
# CHO-K1 HTRF cnt: counter-screen: parental CHO-K1 HTRF response; actives 48% (n = 1,800); parental CHO-K1 cells, HTRF counterscreen; shares compounds with OX1R antag-2; inhibition, % at 6.6 µM; in the data active means inhibition above about 17%;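 further: 0% = agonist challenge with vehicle and 100% = vehicle alone without agonist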
# * = called active by the depositor; . = no result shown. Hits are enriched below; roughly 4% of the tested compounds scored in any of these assays.
SMILES,TAAR1 antag,CHO parental Ca,OX1R antag-1,TAAR1 ag,OX1R antag-2,OX1R Fluo8 conf,CHO Ca counter,OX1R HTRF conf,CHO-K1 HTRF cnt
Cc1ccc(-c2c(C(=O)N/N=C/c3ccc4c(c3)OCO4)nnn2-c2nonc2N)cc1,28,-11,46,26,74*,28,3,88*,0
O=C(N[C@@H](Cc1cccnc1)C(=O)N1CCC[C@H]1C(=O)NCc1ccccc1)c1ccc(Cl)cc1Cl,-26,.,.,2,.,.,.,.,.
O=S(=O)(c1ccc2c(c1)C(O)c1ccccc1CC2)C(F)(F)F (stereo not drawn),28,13,52*,2,34*,20,17,34,1
Cn1c(SCC(=O)N2CCOCC2)nnc1-c1ccncc1,3,13,9,2,9,.,.,.,.
CCOc1ccccc1C(=O)Nc1ccc(C(=O)c2ccccc2)cc1,7,-21,17,6,55*,20,3,67*,18*
O=S1(=O)c2ccc(Br)cc2OC2CCCC[C@@H]2N1Cc1ccccc1 (stereo partly drawn),10,.,.,0,.,.,.,.,.
CCOC(=O)N1CCN(C(=O)CSc2ccc(-c3ccccc3)nn2)CC1,-4,-10,26,2,92*,27,3,82*,-2
CN1C2CCC1/C(=C/c1cccn1C)C(=O)/C2=C\c1cccn1C,39,23,38,23,37,19,12,.,.
COc1ccc(/C(C)=N/NC(=O)c2ccccc2N)cc1,2,-5,-11,-1,26,.,.,.,.
CCOc1ccccc1C(=O)Nc1ccc2nc3n(c(=O)c2c1)CCCCC3,2,-25,94*,3,91*,79*,1,93*,11
O=C(CCS(=O)(=O)c1ccccc1)NCc1ccccc1,-17,0,5,0,18,.,.,.,.
CC1Cc2ccccc2N1S(=O)(=O)c1cccc(C(=O)c2nccn2C)c1 (stereo not drawn),-17,3,56*,6,40*,-3,-12,34,4
Cc1cccc(NC(=O)[C@@H]2CCCN2S(=O)(=O)c2ccc(Cl)cc2)c1,-20,-22,74*,6,91*,55*,-27,89*,4
O=C(NC(Nc1ncc(S(=O)(=O)c2ccc([N+](=O)[O-])cc2)s1)(C(F)(F)F)C(F)(F)F)c1ccc(Cl)cc1,11,23,38,6,120*,30*,65*,58*,36*
COc1cccc(NC(=O)c2ccc(C(=O)c3ccccc3)o2)c1,-3,1,53*,0,100*,33*,-2,78*,9
CCCC(=O)Nc1ccc(Sc2ccc([N+](=O)[O-])cc2)cc1,35,25,38,2,49,9,10,.,.
COC(=O)CCCn1cc(CN2CC(N3CCN(C)CC3)CS2(=O)=O)nn1 (stereo not drawn),6,.,.,0,.,.,.,.,.
Cc1ccc(-c2csc(C(O)c3ccc(F)cc3)n2)cc1C (stereo not drawn),16,.,.,0,.,.,.,.,.
O=C1C=C(NCc2ccc(Cl)c(Cl)c2)CC1,3,-1,-20,1,3,.,.,.,.
O=C(Oc1ccc2ccc(=O)oc2c1)c1ccc([N+](=O)[O-])cc1,5,5,-4,4,-1,.,.,.,.
CCSc1nnc(NC(=O)CSc2nc3c(c(=O)n2-c2ccccc2OC)SCC3)s1,6,-13,38,14,36*,28,-4,76*,-1
CC(=O)Nc1ccc(S(=O)(=O)N(Cc2ccccc2)c2ccccc2F)cc1,-2,-15,38,14,63*,34*,-3,56*,-5
Cc1ccc(NC(=O)c2sc3nc(CCl)[nH]c(=O)c3c2C)c(C)c1,-10,.,.,0,.,.,.,.,.
O=C(CSc1ccc(-c2ccccc2)nn1)c1cccs1,-15,-7,50*,-1,102*,99*,-4,90*,-4
CCOc1ccc2nc(NC(=O)C3CCCN(S(=O)(=O)c4cccs4)C3)sc2c1 (stereo not drawn),13,-15,52*,3,84*,36*,-9,62*,8
SMILES,TAAR1 antag,CHO parental Ca,OX1R antag-1,TAAR1 ag,OX1R antag-2,OX1R Fluo8 conf,CHO Ca counter,OX1R HTRF conf,CHO-K1 HTRF cnt
COn1c(C)c(C(C)=O)c2c3no[n+]([O-])c3ccc21,2,-12,-6,7,22,.,.,.,.
CCN(CC)S(=O)(=O)c1ccc(Oc2ccccc2OC)cc1,-12,20,-15,3,12,.,.,.,.
C[C@@H](CSc1ccc(Br)cc1)CN1CC[C@H](NC(=O)OCc2ccccc2)CCC1=O,43,18,53*,9,0,-4,0,.,.
CCN(CC)c1ccc(NC(=O)Cn2c(C(C)NC(=O)c3ccccc3)nc3ccccc32)cc1 (stereo not drawn),3,-1,54*,6,93*,61*,-13,88*,3
CCCn1c2ccccc2c2nc3ccccc3nc21,8,-29,28,3,72,12,-14,.,.
COc1ccc(-c2cc(N)n(CCC#N)n2)c(OC)c1,-2,-8,-10,9,2,.,.,.,.
O=C(Cc1ccccc1)NNc1c2ccccc2nc2ccccc12,9,-19,-12,1,31,.,.,.,.
CCn1c(Cn2nnc(-c3ccccc3)n2)nnc1SCC(=O)Nc1ccccc1,10,-17,44,1,50*,24,-2,56*,6
CCOC(=O)c1ccc2[nH]c3c(c2c1)CCCC3,-8,-11,31,4,78*,5,-3,52,0
CCOc1ccccc1NC(=O)CN1C(=O)NC(Cc2c[nH]c3ccccc23)C1=O (stereo not drawn),6,-25,42*,2,36*,10,-9,34,-5
COc1ccccc1C(=O)Nc1nc2cc3c(cc2s1)OCCO3,.,7,39,.,106*,51*,-6,95*,4
COC(=O)Cn1c(=O)c2c(nc3n2CC(C)CN3Cc2ccccc2)n(C)c1=O (stereo not drawn),-1,-5,31,0,16,-6,-6,.,.
CCN(CC)c1ccc(/C=C(\C#N)c2ccccn2)cc1,.,-7,34,.,80*,4,-7,90*,9
